Data on 2 molecules can be found in publication PMC10907882 (Pharmacology Research & Perspectives, 2024).

Each structure is given as a SMILES string.

Data set [1] deals with T1, human calpain‐1 (Homo sapiens, UniProt P07384).
T1 sequence (P07384 1-714): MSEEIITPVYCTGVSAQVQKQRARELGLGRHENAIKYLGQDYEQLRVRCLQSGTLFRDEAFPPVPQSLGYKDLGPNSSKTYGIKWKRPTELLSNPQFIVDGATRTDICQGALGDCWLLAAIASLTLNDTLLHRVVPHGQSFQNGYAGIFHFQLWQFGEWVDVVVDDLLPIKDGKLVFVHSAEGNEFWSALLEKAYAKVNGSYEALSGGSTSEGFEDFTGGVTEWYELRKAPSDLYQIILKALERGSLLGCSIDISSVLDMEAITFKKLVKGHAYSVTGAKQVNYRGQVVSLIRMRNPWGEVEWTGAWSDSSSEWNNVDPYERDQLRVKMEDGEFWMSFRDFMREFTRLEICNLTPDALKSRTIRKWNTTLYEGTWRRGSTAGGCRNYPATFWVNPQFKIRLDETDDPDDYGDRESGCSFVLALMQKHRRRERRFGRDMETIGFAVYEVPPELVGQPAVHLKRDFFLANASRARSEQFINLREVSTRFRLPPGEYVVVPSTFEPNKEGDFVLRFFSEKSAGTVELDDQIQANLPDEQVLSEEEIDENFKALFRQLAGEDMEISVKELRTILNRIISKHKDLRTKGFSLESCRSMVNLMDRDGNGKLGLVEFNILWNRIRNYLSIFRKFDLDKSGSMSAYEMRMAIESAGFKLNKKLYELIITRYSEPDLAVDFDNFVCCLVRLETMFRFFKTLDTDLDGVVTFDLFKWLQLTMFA
T1 sequence (P04632 1-268 partner): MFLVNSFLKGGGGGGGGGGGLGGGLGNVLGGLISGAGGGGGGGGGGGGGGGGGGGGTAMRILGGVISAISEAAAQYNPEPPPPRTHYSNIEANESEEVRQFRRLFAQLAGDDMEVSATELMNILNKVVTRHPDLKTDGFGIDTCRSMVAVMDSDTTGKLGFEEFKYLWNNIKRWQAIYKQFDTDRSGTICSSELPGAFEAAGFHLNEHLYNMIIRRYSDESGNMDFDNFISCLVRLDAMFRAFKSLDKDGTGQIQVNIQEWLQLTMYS
As to the kind of experiment: In vitro calpain assay. In kind it is biochemical. The settings on record: read-out: K i for human calpain‐1; purified human calpain‐1; means ± SEM of three experiments or single experiment. Put shortly: (§1)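 Enzymes were purified human erythrocyte calpain-1 (8 μg) or bacterially expressed recombinant human calpain-2. Buffer was 60 mM imidazole-HCl pH 7.3 with 5 mM CaCl₂, 5 mM cysteine, 2.5 mM β-mercaptoethanol, 0.5 mM Suc-Leu-Tyr-AMC and test compound (0–20 μM). Reactions were started with enzyme and run at 30°C for 15 min, reading AMC fluorescence (380/450 nm) every 30 s. IC50 came from sigmoidal fits of linear rates; Ki from mean IC50 assuming competitive binding.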

The target of data set [2] is T2, rec human calpain‐2 (Homo sapiens, UniProt P17655).
T2 sequence (P17655 1-700): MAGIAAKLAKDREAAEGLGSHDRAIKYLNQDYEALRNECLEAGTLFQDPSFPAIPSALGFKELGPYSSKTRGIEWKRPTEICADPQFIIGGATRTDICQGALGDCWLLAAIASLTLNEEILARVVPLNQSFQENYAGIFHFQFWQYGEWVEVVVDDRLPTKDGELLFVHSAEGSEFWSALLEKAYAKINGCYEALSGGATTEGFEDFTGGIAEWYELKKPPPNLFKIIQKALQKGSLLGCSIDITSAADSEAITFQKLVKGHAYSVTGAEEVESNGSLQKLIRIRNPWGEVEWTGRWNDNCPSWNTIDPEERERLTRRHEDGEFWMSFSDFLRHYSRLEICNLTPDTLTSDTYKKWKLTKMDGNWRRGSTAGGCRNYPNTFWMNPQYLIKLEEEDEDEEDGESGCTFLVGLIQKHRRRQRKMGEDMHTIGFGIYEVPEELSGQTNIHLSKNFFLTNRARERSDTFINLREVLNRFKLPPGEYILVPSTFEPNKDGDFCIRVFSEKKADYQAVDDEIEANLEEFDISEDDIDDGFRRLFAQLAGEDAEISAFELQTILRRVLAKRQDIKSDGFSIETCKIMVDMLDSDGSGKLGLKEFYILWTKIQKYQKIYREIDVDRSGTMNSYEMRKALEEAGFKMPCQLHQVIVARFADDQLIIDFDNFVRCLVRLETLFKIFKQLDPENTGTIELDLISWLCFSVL
Briefly: In vitro calpain assay. The class given is biochemical. Put shortly:
as §1

The target in data set [3] is T3, mouse calpain‐1 (Mus musculus, UniProt O35350).
T3 sequence (O35350 1-713): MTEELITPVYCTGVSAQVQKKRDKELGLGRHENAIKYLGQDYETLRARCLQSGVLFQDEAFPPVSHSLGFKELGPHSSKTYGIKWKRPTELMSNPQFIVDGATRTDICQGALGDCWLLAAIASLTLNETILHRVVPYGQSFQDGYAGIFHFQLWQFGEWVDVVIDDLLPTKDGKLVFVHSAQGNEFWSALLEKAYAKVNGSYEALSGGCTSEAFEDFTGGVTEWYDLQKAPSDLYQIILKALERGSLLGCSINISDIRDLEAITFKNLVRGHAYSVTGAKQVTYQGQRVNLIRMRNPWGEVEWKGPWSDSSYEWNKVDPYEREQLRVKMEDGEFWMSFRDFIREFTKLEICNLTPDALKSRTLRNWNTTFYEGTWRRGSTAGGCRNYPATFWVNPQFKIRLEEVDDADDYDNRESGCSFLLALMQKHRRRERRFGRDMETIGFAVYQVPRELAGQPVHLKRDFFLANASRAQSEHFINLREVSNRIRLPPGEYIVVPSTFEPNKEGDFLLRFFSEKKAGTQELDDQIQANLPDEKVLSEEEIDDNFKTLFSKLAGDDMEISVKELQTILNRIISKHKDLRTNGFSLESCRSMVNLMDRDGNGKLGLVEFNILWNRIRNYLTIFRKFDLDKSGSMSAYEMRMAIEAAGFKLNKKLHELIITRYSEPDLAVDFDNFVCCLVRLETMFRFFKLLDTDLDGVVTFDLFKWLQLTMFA
T3 sequence (O88456 1-268 partner): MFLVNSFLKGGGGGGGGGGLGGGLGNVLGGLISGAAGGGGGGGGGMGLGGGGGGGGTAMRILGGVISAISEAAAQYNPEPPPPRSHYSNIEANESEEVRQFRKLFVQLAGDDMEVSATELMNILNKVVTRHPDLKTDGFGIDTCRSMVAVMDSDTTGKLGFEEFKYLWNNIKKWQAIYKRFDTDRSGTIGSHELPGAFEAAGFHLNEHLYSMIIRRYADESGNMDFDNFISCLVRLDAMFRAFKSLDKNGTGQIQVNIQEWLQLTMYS
Briefly: Ex‐vivo calpain assay, mouse pons‐cerebellum membrane fractions, 20 μM calcium. In kind it is biochemical. As to conditions: read-out: IC50 for mouse calpain‐1, endogenous brain calpain‐1, membrane fractions. An outline of the steps: (§2)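 Membrane fractions from mouse pons-cerebellum were resuspended in 60 mM imidazole-HCl pH 7.3 with 5 mM cysteine and 2.5 mM β-mercaptoethanol and exposed to test compound concentrations. Calpain-1 was assayed in wild-type membranes with 20 μM calcium. Calpain-2 was assayed in calpain-1 knockout membranes with 2 mM calcium. Substrate was Suc-Leu-Tyr-AMC (0.5 mM). Two experiments.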

Data set [4] addresses T4, mouse calpain‐2 (Mus musculus, UniProt O08529).
T4 sequence (O08529 1-700): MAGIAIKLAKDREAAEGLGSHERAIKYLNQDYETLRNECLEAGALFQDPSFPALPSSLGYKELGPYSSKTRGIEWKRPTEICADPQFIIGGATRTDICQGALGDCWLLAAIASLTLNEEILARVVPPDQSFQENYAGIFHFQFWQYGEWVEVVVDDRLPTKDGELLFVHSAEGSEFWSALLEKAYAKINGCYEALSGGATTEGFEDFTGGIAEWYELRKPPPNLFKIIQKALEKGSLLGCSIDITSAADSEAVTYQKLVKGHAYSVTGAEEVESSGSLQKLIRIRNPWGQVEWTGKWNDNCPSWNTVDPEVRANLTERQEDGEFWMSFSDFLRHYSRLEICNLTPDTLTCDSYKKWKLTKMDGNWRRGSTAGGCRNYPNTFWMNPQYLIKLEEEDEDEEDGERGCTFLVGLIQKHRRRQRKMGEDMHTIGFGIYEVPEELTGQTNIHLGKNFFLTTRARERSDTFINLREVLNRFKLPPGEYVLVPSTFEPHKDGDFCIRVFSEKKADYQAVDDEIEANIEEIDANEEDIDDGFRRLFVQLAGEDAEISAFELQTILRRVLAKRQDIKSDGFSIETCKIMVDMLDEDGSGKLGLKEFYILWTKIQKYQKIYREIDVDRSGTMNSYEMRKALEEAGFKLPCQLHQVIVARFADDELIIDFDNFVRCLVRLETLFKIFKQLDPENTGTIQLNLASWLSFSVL
T4 sequence (O88456 1-268 partner): T3 sequence (O88456 1-268 partner)
Briefly: Ex‐vivo calpain assay, mouse pons‐cerebellum membrane fractions, 2 mM calcium. The class given is biochemical. As to conditions: mouse brain enzymes. Put shortly:
as §2

In data set [5] the test system is calpain‐2. As to conditions: reported; cited from earlier work.
The conditions of data set [6]: twice‐daily dosing for 2 weeks; healthy elderly and patients with mild to moderate Alzheimer's disease; cited from earlier work.

A word on the IC50: it is the point on the concentration scale where inhibition reaches its midpoint. Consider `CCC(NC(=O)[C@H](CC(C)C)NC(=O)OCc1ccccc1)C(=O)C(=O)NCc1cc(OC)cc(OC)c1` (stereo partly shown) [Compound C2I, Z‐Leu‐Abu‐CONH‐CH2‐C6H3(3,5‐(OMe)2)], for which the Ki in data set [1] was 124 ± 6 nM; in data set [2] (read-out: K i for rec human calpain‐2, recombinant human calpain‐2, means ± SEM of three experiments or single experiment), 55 ± 7 nM. Further, in data set [2] (human enzymes), the “Ratio 1/2 (K i calpain‐1 / calpain‐2)” value was 2.3. In data set [3], the IC50 came out at 1130 nM. The “Ratio 1/2 (IC50 calpain‐1 / calpain‐2)” value in data set [4] worked out at 26. In data set [5], the “difference in K i values for calpain‐2 vs calpain‐1” value is given as 100 fold.
As for `O=C(NC1CC1)C(=O)C(Cc1ccccc1)NC(=O)[C@H]1CCC(=O)N1Cc1ccccc1` (stereo partly shown) [ABT‐957], the “adverse effects in Phase I” value in data set [6] was “did not result in significant adverse effects”.
